ChEMBL document CHEMBL1649392, “Synthesis of substituted 3-amino-N-phenyl-1H-indazole-1-carboxamides endowed with antiproliferative activity” (Eur J Med Chem, 2011)

How the values were obtained:
Type in all cases: functional
RXF 393 = assay: Antiproliferative activity against human RXF393 cells after 48 hrs by sulforhodamine B assay; details: RXF 393, 48 h; for CC50: read-out: LC50 (the source's name)
Method in brief: (§1)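 NCI 60-cell-line panel covering nine cancer types (leukemia, non-small cell lung, colon, CNS, melanoma, ovarian, renal, prostate, breast). Compounds were first tested at a single dose, then in a five-dose screen (series starting 0.01, 0.1 …) if they met NCI threshold criteria. Reported per line: GI50 (molar concentration inhibiting 50% net growth), TGI (total growth inhibition) and LC50 (50% net cell death).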

SK-OV-3 = assay: Antiproliferative activity against human SKOV3 cells after 48 hrs by sulforhodamine B assay; details: SK-OV-3, 48 h; for CC50: read-out: LC50 (the source's name); method in brief: as §1
SNB-75 = assay: Antiproliferative activity against human SNB75 cells after 48 hrs by sulforhodamine B assay; details: SNB-75, 48 h; method in brief: as §1
SF-539 = assay: Antiproliferative activity against human SF539 cells after 48 hrs by sulforhodamine B assay; details: SF-539, 48 h; for CC50: read-out: LC50 (the source's name); method in brief: as §1
COLO 205 = assay: Antiproliferative activity against human COLO205 cells after 48 hrs by sulforhodamine B assay; details: COLO 205, 48 h; method in brief: as §1
UO-31 = assay: Antiproliferative activity against human UO31 cells after 48 hrs by sulforhodamine B assay; details: UO-31, 48 h; for CC50: read-out: LC50 (the source's name)
Method in brief: (§2)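 NCI 60-cell-line panel screen: single dose 10 µM first, then 5-dose testing (0.01, 0.1, … molar series). For each line, GI50 is the molar concentration giving 50% inhibition of net cell growth, TGI gives total inhibition of net growth, and LC50 gives 50% net cell death. Method follows the NCI DTP protocol.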

SW-620 = assay: Antiproliferative activity against human SW620 cells after 48 hrs by sulforhodamine B assay; details: SW-620, 48 h; for CC50: read-out: LC50 (the source's name); method in brief: as §2
HCC 2998 = assay: Antiproliferative activity against human HCC2998 cells after 48 hrs by sulforhodamine B assay; details: HCC 2998, 48 h; for CC50: read-out: LC50 (the source's name); method in brief: as §1
SNB-19 = assay: Antiproliferative activity against human SNB19 cells after 48 hrs by sulforhodamine B assay; details: SNB-19, 48 h; for CC50: read-out: LC50 (the source's name); method in brief: as §1
DU-145 = assay: Antiproliferative activity against human DU145 cells after 48 hrs by sulforhodamine B assay; details: DU-145, 48 h; for CC50: read-out: LC50 (the source's name); method in brief: as §1
IGROV-1 = assay: Antiproliferative activity against human IGROV1 cells after 48 hrs by sulforhodamine B assay; details: IGROV-1, 48 h; for CC50: read-out: LC50 (the source's name); method in brief: as §1
[1] = Antiproliferative activity against human Hs 578T cells after 48 hrs by sulforhodamine B assay; details: for CC50: read-out: LC50 (the source's name); method in brief: as §1
UACC-257 = assay: Antiproliferative activity against human UACC257 cells after 48 hrs by sulforhodamine B assay; details: UACC-257, 48 h; for CC50: read-out: LC50 (the source's name); method in brief: as §2
K562 = assay: Antiproliferative activity against human K562 cells after 48 hrs by sulforhodamine B assay; details: K562, 48 h; method in brief: as §1
NCI-H460 = assay: Antiproliferative activity against human NCI-H460 cells after 48 hrs by sulforhodamine B assay; details: NCI-H460, 48 h; for CC50: read-out: LC50 (the source's name); method in brief: as §1
[2] = Antiproliferative activity against human […] cells after 48 hrs by sulforhodamine B assay; details: for CC50: read-out: LC50 (the source's name); method in brief: as §1
786-0 = assay: Antiproliferative activity against human 786-0 cells after 48 hrs by sulforhodamine B assay; details: 786-0, 48 h; for CC50: read-out: LC50 (the source's name); method in brief: as §1
NCI-H522 = assay: Antiproliferative activity against human NCI-H522 cells after 48 hrs by sulforhodamine B assay; details: NCI-H522, 48 h; method in brief: as §1
OVCAR-5 = assay: Antiproliferative activity against human OVCAR5 cells after 48 hrs by sulforhodamine B assay; details: OVCAR-5, 48 h; for CC50: read-out: LC50 (the source's name); method in brief: as §1
U-251 = assay: Antiproliferative activity against human U251 cells after 48 hrs by sulforhodamine B assay; details: U-251, 48 h; method in brief: as §2
T47D = assay: Antiproliferative activity against human T47D cells after 48 hrs by sulforhodamine B assay; method in brief: as §2
SF-268 = assay: Antiproliferative activity against human SF268 cells after 48 hrs by sulforhodamine B assay; details: SF-268, 48 h; for CC50: read-out: LC50 (the source's name); method in brief: as §1
NCI-H226 = assay: Antiproliferative activity against human NCI-H226 cells after 48 hrs by sulforhodamine B assay; details: NCI-H226, 48 h; for CC50: read-out: LC50 (the source's name); method in brief: as §1
CAKI-1 = assay: Antiproliferative activity against human Caki1 cells after 48 hrs by sulforhodamine B assay; details: CAKI-1, 48 h; for CC50: read-out: LC50 (the source's name); method in brief: as §1
MOLT-4 = assay: Antiproliferative activity against human MOLT4 cells after 48 hrs by sulforhodamine B assay; details: MOLT-4, 48 h; for CC50: read-out: LC50 (the source's name); method in brief: as §1
HOP-62 = assay: Antiproliferative activity against human HOP62 cells after 48 hrs by sulforhodamine B assay; details: HOP-62, 48 h; method in brief: as §1
TK-10 = assay: Antiproliferative activity against human TK10 cells after 48 hrs by sulforhodamine B assay; details: TK-10, 48 h; for CC50: read-out: LC50 (the source's name); method in brief: as §2
SK-MEL-28 = assay: Antiproliferative activity against human SK-MEL-28 cells after 48 hrs by sulforhodamine B assay; details: SK-MEL-28, 48 h; for CC50: read-out: LC50 (the source's name); method in brief: as §1
A549 = assay: Antiproliferative activity against human A549 cells after 48 hrs by sulforhodamine B assay; details: A549, 48 h; for CC50: read-out: LC50 (the source's name); method in brief: as §1
OVCAR-8 = assay: Antiproliferative activity against human OVCAR8 cells after 48 hrs by sulforhodamine B assay; details: OVCAR-8, 48 h; for CC50: read-out: LC50 (the source's name); method in brief: as §1
Malme-3M = assay: Antiproliferative activity against human MALME-3M cells after 48 hrs by sulforhodamine B assay; method in brief: as §1

## Nc1ccc2c(c1)c(N)nn2C(=O)Nc1ccc(Cc2ccccc2)cc1
RXF 393
  GI50: 21.4 µM
  TGI: 43.9 µM
  CC50: 90.1 µM
SK-OV-3
  GI50: 15.3 µM
  TGI: 37.7 µM
  CC50: 92.8 µM
SNB-75
  GI50: 17.4 µM
  LC50 (concentration causing 50% net cell death): 57.1 µM
  TGI: 31.5 µM
SF-539
  GI50: 8.7 µM
  TGI: 22.1 µM
  CC50: 51.8 µM
COLO 205
  GI50: 13.1 µM
  LC50 (concentration causing 50% net cell death): 53.9 µM
  TGI: 26.5 µM
UO-31
  GI50: 4.72 µM
  TGI: 32.6 µM
  CC50: > 100 µM
SW-620
  GI50: 4.48 µM
  TGI: 18.7 µM
  CC50: 58.5 µM
HCC 2998
  GI50: 4.17 µM
  TGI: 14.8 µM
  CC50: 40.9 µM
SNB-19
  GI50: 13.9 µM
  TGI: 27.3 µM
  CC50: 53.6 µM
DU-145
  GI50: 10.9 µM
  TGI: 24 µM
  CC50: 52.6 µM
IGROV-1
  GI50: 16.4 µM
  TGI: 54.1 µM
  CC50: > 100 µM
[1]
  GI50: 17.3 µM
  TGI: 43 µM
  CC50: > 100 µM
UACC-257
  GI50: 14.5 µM
  TGI: 29.7 µM
  CC50: 60.8 µM
K562
  GI50: 2.24 µM
  LC50 (concentration causing 50% net cell death): > 100 µM
  TGI: 11.4 µM
NCI-H460
  GI50: 4.64 µM
  TGI: 23.8 µM
  CC50: > 100 µM
[2]
  GI50: 5.14 µM
  TGI: 35 µM
  CC50: > 100 µM
786-0
  GI50: 12.4 µM
  TGI: 25.9 µM
  CC50: 54.3 µM
NCI-H522
  GI50: 14.7 µM
  LC50 (concentration causing 50% net cell death): > 100 µM
  TGI: 39.6 µM
OVCAR-5
  GI50: 22.6 µM
  TGI: 60.5 µM
  CC50: > 100 µM
U-251
  GI50: 6.53 µM
  LC50 (concentration giving 50% net cell death): 52 µM
  TGI: 20.9 µM
T47D
  GI50: 5.8 µM
  LC50 (concentration giving 50% net cell death): 66 µM
  TGI: 22.8 µM
SF-268
  GI50: 13 µM
  TGI: 30.7 µM
  CC50: 72.5 µM
NCI-H226
  GI50: 16.1 µM
  TGI: 38.3 µM
  CC50: 91.4 µM
CAKI-1
  GI50: 4.3 µM
  TGI: 26.8 µM
  CC50: > 100 µM
MOLT-4
  GI50: 4.48 µM
  TGI: 24.3 µM
  CC50: > 100 µM
HOP-62
  GI50: 11.2 µM
  LC50 (concentration causing 50% net cell death): 65.3 µM
  TGI: 27 µM
TK-10
  GI50: 19.4 µM
  TGI: 46 µM
  CC50: > 100 µM
SK-MEL-28
  GI50: 13.7 µM
  TGI: 27.8 µM
  CC50: 56.2 µM
A549
  GI50: 6.58 µM
  TGI: 57.1 µM
  CC50: > 100 µM
OVCAR-8
  GI50: 20.2 µM
  TGI: > 100 µM
  CC50: > 100 µM
Malme-3M
  GI50: 18 µM
  LC50 (concentration causing 50% net cell death): > 100 µM
  TGI: 89.8 µM

## Nc1nn(C(=O)Nc2ccc(Cc3ccccc3)cc2)c2ccc(Cl)cc12
RXF 393
  GI50: 13.5 µM
  TGI: 31.5 µM
  CC50: 73.4 µM
SK-OV-3
  GI50: 15.8 µM
  TGI: 50.5 µM
  CC50: > 100 µM
SNB-75
  GI50: 14 µM
  LC50 (concentration causing 50% net cell death): 74.5 µM
  TGI: 32.3 µM
SF-539
  GI50: 1.51 µM
  TGI: 11.5 µM
  CC50: 38.8 µM
COLO 205
  GI50: 0.588 µM
  LC50 (concentration causing 50% net cell death): > 100 µM
  TGI: 23.8 µM
UO-31
  GI50: 3.12 µM
  TGI: 84.5 µM
  CC50: > 100 µM
SW-620
  GI50: 0.0565 µM
  TGI: 76.5 µM
  CC50: > 100 µM
HCC 2998
  GI50: 0.238 µM
  TGI: 1.53 µM
  CC50: > 100 µM
SNB-19
  GI50: 14.6 µM
  TGI: 43.3 µM
  CC50: > 100 µM
DU-145
  GI50: 10.4 µM
  TGI: 28.9 µM
  CC50: 80 µM
IGROV-1
  GI50: 13.7 µM
  TGI: > 100 µM
  CC50: > 100 µM
[1]
  GI50: 13.3 µM
  TGI: 41.7 µM
  CC50: > 100 µM
UACC-257
  GI50: 4.92 µM
  TGI: > 100 µM
  CC50: > 100 µM
K562
  GI50: 0.0357 µM
  LC50 (concentration causing 50% net cell death): > 100 µM
  TGI: 14.7 µM
NCI-H460
  GI50: 0.0645 µM
  TGI: 14.7 µM
  CC50: 60.6 µM
[2]
  GI50: 2.58 µM
  TGI: 46.5 µM
  CC50: > 100 µM
786-0
  GI50: 3.92 µM
  TGI: 28.2 µM
  CC50: 94.4 µM
NCI-H522
  GI50: 15.6 µM
  LC50 (concentration causing 50% net cell death): > 100 µM
  TGI: > 100 µM
OVCAR-5
  GI50: 18.8 µM
  TGI: > 100 µM
  CC50: > 100 µM
U-251
  GI50: 12.5 µM
  LC50 (concentration giving 50% net cell death): 58.4 µM
  TGI: 27 µM
T47D
  GI50: 0.0741 µM
  LC50 (concentration giving 50% net cell death): > 100 µM
  TGI: 27.6 µM
SF-268
  GI50: 13 µM
  TGI: 47.7 µM
  CC50: > 100 µM
NCI-H226
  GI50: 15.4 µM
  TGI: 66.7 µM
  CC50: > 100 µM
CAKI-1
  GI50: 0.217 µM
  TGI: > 100 µM
  CC50: > 100 µM
MOLT-4
  GI50: 2.41 µM
  TGI: 55.3 µM
  CC50: > 100 µM
HOP-62
  GI50: 1.21 µM
  LC50 (concentration causing 50% net cell death): 59.7 µM
  TGI: 16.4 µM
TK-10
  GI50: 15.6 µM
  TGI: 38.7 µM
  CC50: 96.3 µM
SK-MEL-28
  GI50: 18.5 µM
  TGI: > 100 µM
  CC50: > 100 µM
A549
  GI50: 2.52 µM
  TGI: > 100 µM
  CC50: > 100 µM
OVCAR-8
  GI50: 14.9 µM
  TGI: > 100 µM
  CC50: > 100 µM
Malme-3M
  GI50: 6.69 µM
  LC50 (concentration causing 50% net cell death): > 100 µM
  TGI: 54.8 µM
